The source made the active and inactive calls. The rule behind the calls is not given here.
Legend:
[1] = Cytotoxicity against human Kelly cells assessed as inhibition of cell viability incubated for 72 hrs by MTT assay; format: functional, cell-based
Outline: (§1)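 MTT assay. Cells were seeded and, after 24 h, treated for 72 h with graded concentrations: 0–400, 0–50 or 0–100 μM depending on compound, with aprepitant at 0–100 μM. Media were DMEM for SH-SY5Y, DMEM/F12 for RPE-1 and RPMI for Kelly, each with 10% FBS, at 37 °C and 5% CO2.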

[2] = system: Kelly; assay: Induction of cell cycle arrest at S phase in human Kelly cells at 15 uM incubated for 48 hrs by flow cytometry; format: functional, cell-based
Outline: (§2)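 For cell cycle analysis, Kelly cells were treated 48 h with analogs at 20 or 40 μM or aprepitant at 15 μM. Cells were then harvested, fixed and stained with PI/RNase. G0/G1, S and G2/M fractions were measured by flow cytometry; mean ± SEM, n = 3 independent experiments.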

[3] = Selectivity index, ratio of IC50 for human RPE-1 cells to IC50 for human Kelly cells
Outline: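 Selectivity index is IC50 in nonmalignant RPE-1 divided by IC50 in the cancer line (Kelly or SH-SY5Y). The index was calculated in each individual experiment and then averaged.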

[4] = Cytotoxicity against human RPE-1 cells assessed as inhibition of cell viability incubated for 72 hrs by MTT assay; format: toxicity, cell-based; conditions: RPE-1 cells (TERT-RPE1); outline: as §1
[5] = system: Kelly; assay: Induction of cell cycle arrest at G2/M phase in human Kelly cells at 15 uM incubated for 48 hrs by flow cytometry; format: functional, cell-based; outline: as §2
[6] = system: SH-SY5Y; assay: Cytotoxicity against human SH-SY5Y cells assessed as inhibition of cell viability incubated for 72 hrs by MTT assay; format: functional, cell-based; outline: as §1

Row | Compound | IC50 [1] [µM] | Activity [2] | Ratio IC50 [3] | IC50 at 72 h [4] [µM] | Activity [5] | IC50 [6] [µM]
1 | C[C@@H](O[C@H]1O[C@H](CO)[C@@H](O)[C@H](N=[N+]=[N-])[C@H]1OCc1ccc(F)cc1)c1cc(C(F)(F)F)cc(C(F)(F)F)c1 | 88.4 | – | – | – | – | –
2 | C[C@@H](O[C@H]1OCCN(Cc2n[nH]c(=O)[nH]2)[C@H]1c1ccc(F)cc1)c1cc(C(F)(F)F)cc(C(F)(F)F)c1 [APREPITANT] | 15.1 | Active | 11.7 | 176 | inactive | –
3 | C[C@@H](O[C@H]1O[C@@H]2CO[C@@H](c3ccccc3)O[C@H]2[C@H](N=[N+]=[N-])[C@H]1OCc1ccc(F)cc1)c1cc(C(F)(F)F)cc(C(F)(F)F)c1 | 234 | – | – | – | – | –
4 | C[C@@H](O[C@@H]1O[C@@H]2CO[C@@H](c3ccccc3)O[C@H]2[C@H](N=[N+]=[N-])[C@H]1OCc1ccc(F)cc1)c1cc(C(F)(F)F)cc(C(F)(F)F)c1 | 107 | – | – | – | – | –
5 | C[C@@H](O[C@@H]1O[C@H](CO)[C@@H](O)[C@H](N=[N+]=[N-])[C@H]1OCc1ccc(F)cc1)c1cc(C(F)(F)F)cc(C(F)(F)F)c1 | 16.8 | – | – | – | – | –
6 | C[C@@H](O[C@H]1O[C@@H]2CO[C@@H](c3ccccc3)O[C@@H]2[C@H](O)[C@H]1OCc1ccc(F)cc1)c1cc(C(F)(F)F)cc(C(F)(F)F)c1 | 112 | – | – | – | – | 128
7 | C[C@@H](O[C@@H]1O[C@@H]2CO[C@@H](c3ccccc3)O[C@@H]2[C@H](O)[C@H]1OCc1ccc(F)cc1)c1cc(C(F)(F)F)cc(C(F)(F)F)c1 | 48.5 | – | 4.6 | 251 | – | –
8 | C[C@@H](O[C@H]1O[C@H](CO)[C@@H](O)[C@H](N)[C@H]1OCc1ccc(F)cc1)c1cc(C(F)(F)F)cc(C(F)(F)F)c1 | 33.6 | – | 4.3 | 146 | – | –
9 | C[C@@H](O[C@H]1O[C@@H]2CO[C@@H](c3ccccc3)O[C@H]2[C@H](N)[C@H]1OCc1ccc(F)cc1)c1cc(C(F)(F)F)cc(C(F)(F)F)c1 | 6.3 | – | 14.7 | 92.3 | – | –

— ChEMBL document CHEMBL5537144, “Biological evaluation of carbohydrate-based aprepitant analogs for neuroblastoma treatment” (Eur J Med Chem, 2024)
